Measurements reported in paper PMC3344817 (ChemMedChem, 2011).

Tests used:
Molt 4/C8 T-lymphocytes = assay: Cytotoxicity; assay type: cell-based, human; details: for IC50: Homo sapiens, Molt4/C8, 72 h, read-out: IC50, Molt 4/C8 cells; for RP (relative potency), Molt 4/C8 cells: IC50 of 2 divided by IC50 of the compound
CEM T-lymphocytes = assay: Cytotoxicity; assay type: cell-based, human; details: IC50 of 2 divided by IC50 of the compound
L1210 cells = assay: Cytotoxicity; assay type: cell-based, murine; details: for RP (relative potency), L1210 cells: IC50 of 2 divided by IC50 of the compound; for IC50: Mus musculus, L1210, 48 h, read-out: IC50, L1210 cells
CEM = assay: CC50 by flow cytometry with propidium iodide, CEM; assay type: cell-based, human; details: CC50 toward NIH-3T3 fibroblasts / CC50 toward CEM
In short: (§1)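 Non-adherent lymphoma/leukaemia cells in RPMI were given a range of test compound concentrations (DMSO solution) for 22 h at 37°C. Plasma membrane disruption was scored by flow cytometry with propidium iodide to derive CC50, and values are the mean of three independent experiments. SI = CC50 toward NIH-3T3 fibroblasts ÷ CC50 toward the given non-adherent line.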

EL-4 = assay: CC50 by flow cytometry with propidium iodide, EL-4; assay type: cell-based, murine
In short: as §1

JURKAT = assay: CC50 by flow cytometry with propidium iodide, JURKAT; assay type: cell-based, human
In short: as §1

Nalm6 = assay: CC50 by flow cytometry with propidium iodide, Nalm6; assay type: cell-based, human
In short: as §1

Sup-T1 = assay: CC50 by flow cytometry with propidium iodide, Sup-T1; assay type: cell-based, human
In short: as §1

[1] = CC50 by flow cytometry with propidium iodide, NIH-3T3 fibroblasts; assay type: cell-based, murine; details: mouse, NIH-3T3 fibroblasts (non-malignant)
In short: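 Adherent NIH-3T3 fibroblasts in DMEM received a range of test compound concentrations (DMSO solution) for 22 h at 37°C. CC50 was obtained by flow cytometry with propidium iodide, scoring plasma membrane disruption. Values are the mean of three independent experiments.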

[2] = tested on: JURKAT, Nalm-6, SUP-T1, or CEM cells; assay: Flow cytometry analysis of apoptosis and necrosis; assay type: cell-based, human; details: after 20 h; relative to the percentage at 8 h; four non-adherent cell lines
In short: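 Test compound was incubated with JURKAT, Nalm-6, SUP-T1 or CEM cells in RPMI. After 8 and 20 h, cells were stained with Annexin-V-FITC plus propidium iodide. Flow cytometry gave the percentages of apoptotic, necrotic and viable cells.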

human tumor cell lines = assay: US National Cancer Institute human tumor cell line screen; assay type: cell-based; details: 48 h; Figure 4

| Compound | IC50 (Molt 4/C8 T-lymphocytes) [µM] | RP (relative potency), Molt 4/C8 cells (Molt 4/C8 T-lymphocytes) | RP (relative potency), CEM cells (CEM T-lymphocytes) | RP (relative potency), L1210 cells (L1210 cells) | IC50 (L1210 cells) [µM] | other results |
| --- | --- | --- | --- | --- | --- | --- |
| O=C1C(=Cc2ccccc2)CN(C(=O)C=CC(=O)N2CC(=Cc3ccccc3)C(=O)C(=Cc3ccccc3)C2)CC1=Cc1ccccc1 [1 f, 1,4-Bis-(3,5-dibenzylidene-4-oxo-piperidin-1-yl)but-2-ene-1,4-dione] | 4.4 ± 2.95 | 1.8 | 0.2 | 0.3 | 28.9 ± 2 |  |
| O=C1C(=Cc2ccccc2)CN(C(=O)c2cccc(C(=O)N3CC(=Cc4ccccc4)C(=O)C(=Cc4ccccc4)C3)c2)CC1=Cc1ccccc1 [Compound 1j, 1,3-Bis-[(3,5-dibenzylidene-4-oxo-piperidin-1-yl)-1-carbonyl]benzene] |  | 0.7 | 0.1 | 0.1 |  |  |
| O=C1C(=Cc2ccccc2)CN(C(=O)CCC(=O)N2CC(=Cc3ccccc3)C(=O)C(=Cc3ccccc3)C2)CC1=Cc1ccccc1 [Compound 1c, 1,4-Bis-(3,5-dibenzylidene-4-oxo-piperidin-1-yl)butane-1,4-dione] | 0.57 ± 0.16 | 14 | 1.5 | 0.6 | 14 ± 1.2 |  |
| O=C1C(=Cc2ccccc2)CN(C(=O)CCCCCCC(=O)N2CC(=Cc3ccccc3)C(=O)C(=Cc3ccccc3)C2)CC1=Cc1ccccc1 [Compound 1e, 1,8-Bis-(3,5-dibenzylidene-4-oxo-piperidin-1-yl)octane-1,8-dione] | 1.53 ± 0.54 | 5.3 | 0.8 | 0.5 | 15.3 ± 4.2 |  |
| O=C1C(=Cc2ccccc2)CN(C(=O)CCCC(=O)N2CC(=Cc3ccccc3)C(=O)C(=Cc3ccccc3)C2)CC1=Cc1ccccc1 [Compound 1d, 1,5-Bis-(3,5-dibenzylidene-4-oxo-piperidin-1-yl)pentane-1,5-dione] | 1.61 ± 0.05 | 5.0 | 0.9 | 0.7 | 11.5 ± 0.3 |  |
| O=C1C(=Cc2ccccc2)CN(C(=O)C(=O)N2CC(=Cc3ccccc3)C(=O)C(=Cc3ccccc3)C2)CC1=Cc1ccccc1 [Compound 1a, 1,2-Bis(3,5-dibenzylidene-4-oxo-piperidin-1-yl)ethane-1,2-dione] | 0.46 ± 0.11 | 18 | 2.5 | 1.8 | 4.46 ± 0.23 | SI (selectivity index), CEM (CEM): 376; SI (selectivity index), EL-4 (EL-4; CC50 toward NIH-3T3 fibroblasts / CC50 toward EL-4): 412; CC50 (EL-4; Mus musculus, EL4, 22 h, read-out: CC50, EL-4): 0.031 µM; SI (selectivity index), JURKAT (JURKAT; CC50 toward NIH-3T3 fibroblasts / CC50 toward JURKAT): 441; CC50 (JURKAT; Homo sapiens, Jurkat, 22 h, read-out: CC50, JURKAT): 0.029 µM; SI (selectivity index), Nalm6 (Nalm6; CC50 toward NIH-3T3 fibroblasts / CC50 toward Nalm6): 581; CC50 (Nalm6; Homo sapiens, NALM-6, 22 h, read-out: CC50, Nalm6): 0.022 µM; SI (selectivity index), Sup-T1 (Sup-T1; CC50 toward NIH-3T3 fibroblasts / CC50 toward Sup-T1): 33; CC50 (Sup-T1; Homo sapiens, SUP-T1, 22 h, read-out: CC50, Sup-T1): 0.384 µM; CC50 at 22 h [1]: 12.8 µM; apoptotic cells [2]: doubling; IC50 towards human tumor cell lines, comparison (human tumor cell lines): generally displays lower IC50 values than 1 b |
| O=C1C(=Cc2ccccc2)CN(C(=O)C=CC=CC(=O)N2CC(=Cc3ccccc3)C(=O)C(=Cc3ccccc3)C2)CC1=Cc1ccccc1 [Compound 1h, 1,6-Bis-(3,5-dibenzylidene-4-oxo-piperidin-1-yl)-hexa-2,4-diene-1,6-dione] | 25.1 ± 15.8 | 0.3 | 0.1 | 0.1 | 79 ± 10.2 |  |
| N[C@@H](Cc1ccc(N(CCCl)CCCl)cc1)C(=O)O [Melphalan, reference compound] | 3.24 ± 0.79 |  |  |  |  |  |
| O=C1C(=Cc2ccccc2)CN(C(=O)c2ccccc2C(=O)N2CC(=Cc3ccccc3)C(=O)C(=Cc3ccccc3)C2)CC1=Cc1ccccc1 [Compound 1i, 1,2-Bis-[(3,5-dibenzylidene-4-oxo-piperidin-1-yl)-1-carbonyl]benzene] |  | 9.5 | 1.3 | 1.9 |  |  |
| O=C1C(=Cc2ccccc2)CN(C(=O)C#CC(=O)N2CC(=Cc3ccccc3)C(=O)C(=Cc3ccccc3)C2)CC1=Cc1ccccc1 [Compound 1g, 1,4-Bis-(3,5-dibezylidene-4-oxo-piperidin-1-yl)-but-2-yne-1,4-dione] |  | 5.4 | 0.6 | 0.8 |  |  |
| O=C1C(=Cc2ccccc2)CN(C(=O)CC(=O)N2CC(=Cc3ccccc3)C(=O)C(=Cc3ccccc3)C2)CC1=Cc1ccccc1 [Compound 1b, 1,3-Bis-(3,5-dibenzylidene-4-oxo-piperidin-1yl)propane-1,3-dione] | 0.07 ± 0.01 | 115 | 9.3 | 6.5 | 1.23 ± 0.38 |  |
